Reference: ChEMBL document CHEMBL4715752, “Synthesis and anti-leishmanial evaluation of 1-phenyl-2,3,4,9-tetrahydro-1H-β-carboline derivatives against Leishmania infantum” (Eur J Med Chem, 2016)
Converted amounts (≈) assume the structure as drawn.

Experiments:
[1] = Selectivity index, ratio of CC50 for mouse splenocytes to IC50 for Leishmania infantum BCN150 promastigotes expressing IFP1.4; format: toxicity; conditions: read-out: Ratio CC50/IC50
Leishmania infantum [2] = assay: Antileishmanial activity against Leishmania infantum BCN150 amastigotes expressing IFP1.4 infected in BALB/c mouse splenocytes incubated for 72 hrs by infrared fluorescence imaging analysis; format: functional, organism-based; conditions: BCN150, Splenocyte
How it was run: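 Spleens from female BALB/c mice infected intraperitoneally. Splenocytes washed 3x in PBS and seeded in 384-well plates in RPMI, 20% FCS, 1 mM pyruvate, vitamins, 10 mM HEPES, penicillin/streptomycin. Wells set by fixed IR fluorescence per well, not by cell count. Compounds at various concentrations for 72 h. Fluorescence read at 700 nm on an infrared imager.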

[3] = Cytotoxicity against mouse splenocytes by alamar blue assay; format: cell-based, Splenocyte
[4] = Selectivity index, ratio of CC50 for mouse splenocytes to IC50 for Leishmania infantum BCN150 amastigotes expressing IFP1.4 infected in BALB/c mouse splenocytes; format: toxicity, cell-based; conditions: read-out: Ratio CC50/IC50
Leishmania infantum [5] = assay: Antileishmanial activity against Leishmania infantum BCN150 promastigotes expressing IFP1.4 assessed as inhibition of parasite growth by measuring the infrared fluorescence incubated for 48 hrs; format: functional, organism-based; conditions: BCN150, 48 h
How it was run: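 Transgenic infrared-fluorescent L. infantum BCN150 promastigotes in 96-well plates. 200 µL culture per well at 1 × 10^6 with graded compound concentrations (1, 10, 100). Incubated 48 h at 26 °C, then promastigote growth assessed.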

Leishmania infantum [6] = assay: Antileishmanial activity against late log phase promastigote stage of Leishmania infantum MHOM/FR/78/LEM75 assessed as inhibition of parasite growth incubated for 48 hrs by hemocytometer counting method; format: functional, organism-based; conditions: MHOM/FR/78/LEM75, 48 h

| Compound | selectivity ratio [1] | IC50 (Leishmania infantum [2]) | CC50 [3] | selectivity ratio [4] | IC50 (Leishmania infantum [5]) | IC50 (Leishmania infantum [6]) |
| --- | --- | --- | --- | --- | --- | --- |
| C[C@@H]1[C@H](O)[C@@H](C)/C=C/C=C/C=C/C=C/C=C/C=C/C=C/[C@H](O[C@@H]2O[C@H](C)[C@@H](O)[C@H](N)[C@@H]2O)C[C@@H]2O[C@](O)(C[C@@H](O)C[C@@H](O)[C@H](O)CC[C@@H](O)C[C@@H](O)CC(=O)O[C@H]1C)C[C@H](O)[C@H]2C(=O)O [AMPHOTERICIN B] | > 260 | 0.32 µM | > 20 µM | > 62.5 |  |  |
| O=C(CN1CCc2c([nH]c3ccccc23)C1c1ccccc1)Nc1cccc2ccccc12 (configuration not stated) |  | 2.25 µM | > 200 µM | > 88.9 | > 100 µM |  |
| O=C(CN1CCc2c([nH]c3ccccc23)C1c1ccccc1)Nc1ccccc1Cl (configuration not stated) | > 9.67 | 1.05 µM | > 200 µM | > 190 | 20.7 µM |  |
| O=C(CN1CCc2c([nH]c3ccccc23)C1c1ccccc1)Nc1cccc(Cl)c1 (configuration not stated) | > 29.9 | 1.51 µM | > 200 µM | > 132 | 6.68 µM |  |
| O=C(CN1CCc2c([nH]c3ccccc23)C1c1ccccc1)Nc1cccc(C(F)(F)F)c1 (configuration not stated) | > 4.43 | 2.02 µM | > 200 µM | > 99 | 45.2 µM |  |
| Cc1ccccc1NC(=O)CN1CCc2c([nH]c3ccccc23)C1c1ccccc1 (configuration not stated) | > 19.2 | 0.67 µM | > 200 µM | > 298 | 10.4 µM |  |
| Cc1ccc(NC(=O)CN2CCc3c([nH]c4ccccc34)C2c2ccccc2)cc1 (configuration not stated) | > 10.4 | 6.31 µM | > 200 µM | > 31.7 | 19.2 µM |  |
| O=C(CN1CCc2c([nH]c3ccccc23)C1c1ccccc1)Nc1cccc([N+](=O)[O-])c1 (configuration not stated) |  | 0.87 µM | > 200 µM | > 230 | > 100 µM |  |
| O=C(CN1CCc2c([nH]c3ccccc23)C1c1ccccc1)Nc1ccccc1 (configuration not stated) | > 16.2 | 1.68 µM | > 200 µM | > 119 | 12.4 µM |  |
| O=C(CN1CCc2c([nH]c3ccccc23)C1c1ccccc1)Nc1ccc(Cl)cc1 (configuration not stated) | 9.64 | 3.75 µM | 146 µM | 38.9 | 15.1 µM |  |
| COc1ccccc1NC(=O)CN1CCc2c([nH]c3ccccc23)C1c1ccccc1 (configuration not stated) | > 100 | 5.35 µM | > 200 µM | > 37.4 | 1.99 µM |  |
| C/C=C1\CCN2CCc3c([nH]c4ccccc34)[C@H]2[C@@H]1[C@@H](C(=O)OC)[C@H]1NCCc2c1[nH]c1ccccc21 |  |  |  |  |  | 1.56 µg/mL (≈ 3.15 µM) |
| COc1ccc(NC(=O)CN2CCc3c([nH]c4ccccc34)C2c2ccccc2)cc1 (configuration not stated) |  | 6.46 µM | > 200 µM | > 30.9 | > 100 µM |  |
| Cc1cccc(NC(=O)CN2CCc3c([nH]c4ccccc34)C2c2ccccc2)c1 (configuration not stated) | > 26.2 | 1.48 µM | > 200 µM | > 135 | 7.63 µM |  |
| Cc1ccc(NC(=O)CN2CCc3c([nH]c4ccccc34)C2c2ccccc2)c(C)c1 (configuration not stated) | > 11.8 | 2.64 µM | > 200 µM | > 75.8 | 16.9 µM |  |
| O=C(CN1CCc2c([nH]c3ccccc23)C1c1ccccc1)Nc1ccc([N+](=O)[O-])cc1 (configuration not stated) | > 24.7 | 5.29 µM | > 200 µM | > 37.8 | 8.1 µM |  |
| O=C(CN1CCc2c([nH]c3ccccc23)C1c1ccccc1)Nc1ccc(F)cc1 (configuration not stated) | > 13.2 | 4.16 µM | > 200 µM | > 48.1 | 15.1 µM |  |
| COc1cccc(NC(=O)CN2CCc3c([nH]c4ccccc34)C2c2ccccc2)c1 (configuration not stated) | > 13.7 | 1.23 µM | > 200 µM | > 163 | 14.6 µM |  |
